Results on eight molecules are retold here after ChEMBL document CHEMBL1157267, “Polyphenolic constituents of Actaea racemosa” (J Nat Prod, 2006).

Common to all, as to format: functional
The subject of experiment [1] is Radical scavenging activity. The experiment in a line: Antioxidant activity assessed as DPPH free radical scavenging activity. The procedure, abridged: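 DPPH free-radical scavenging assay run on purified isolates with 400 µM DPPH. IC50 (µM) reported as the concentration giving half-maximal radical scavenging.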
Background: The DPPH test is a chemical assay of radical scavenging.

Experiment [2] has as its system MCF7. In words: Stimulation of cell proliferation in human MCF7 cells assessed as cell viability at 14 uM after 4 days relative to control. Put shortly:
(§1)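 MCF-7 cells grown in DMEM with 10% FBS at 37 °C and 5% CO2. Before seeding they were passaged at least twice in phenol red-free DMEM with 2 mM L-glutamine and 5% charcoal-stripped serum, then washed twice with PBS. Cells were seeded at 2 × 10^4 per well, allowed 24 h to attach, then given fresh medium with compound. After 4 days attached viable cells were Coulter-counted relative to untreated cells.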

Experiment [3] concerns MCF7. In words: Stimulation of cell proliferation in human MCF7 cells assessed as cell viability at 3.7 nM after 4 days relative to control. Put shortly: as §1
In experiment [4] the test system is MCF7. In words: Stimulation of cell proliferation in human MCF7 cells assessed as cell viability at 16.8 uM after 4 days relative to control. The procedure, abridged:
as §1

Experiment [5] concerns MCF7. In words: Cytotoxicity against human MCF7 cells at 30 uM. The settings on record: read-out: GI. The procedure, abridged:
as §1

Experiment [6] has as its system MCF7. In words: Stimulation of cell proliferation in human MCF7 cells assessed as cell viability at 10 uM after 4 days relative to control. The procedure, abridged: as §1

Structures are written as SMILES.

`COc1cc(/C=C/C(=O)O[C@H](C(=O)O)[C@](O)(Cc2ccc(O)c(O)c2)C(=O)O)ccc1O` [CIMICIFUGIC ACID A]: in experiment [1], the IC50 (as a rule, the concentration needed to halve the response being measured) is 12 µM.
In the case of `O=C1OCC(O)(C(=O)c2ccc(O)c(O)c2)/C1=C\c1ccc(O)c(O)c1` (stereo unspecified) [ACTAEALACTONE], the “fold change (FC)” value in experiment [2] came to 1.24. For the same molecule, the IC50 in experiment [1] is 26 µM.
On to `O=C(O)c1cc(O)c(O)c(O)c1` [GALLIC ACID], for which, in experiment [1], the IC50 was found to be 29.9 µM.
Same read-out and setting: the value for `O=C(/C=C/c1ccc(O)c(O)c1)O[C@H](C(=O)O)[C@](O)(Cc1ccc(O)c(O)c1)C(=O)O` [FUKINOLIC ACID] was 23 µM.
Turning to `C[C@]12CC[C@@H]3c4ccc(O)cc4CC[C@H]3[C@@H]1CC[C@@H]2O` [ESTRADIOL], the “fold change (FC)” value in experiment [3] stood at 3.6.
Turning to `O=C1OC[C@H](Cc2cccc(O)c2)[C@H]1Cc1cccc(O)c1` [ENTEROLACTONE], the “fold change (FC)” value in experiment [4] came to 1.84.
In the case of `COc1ccc(/C=C/C(=O)O[C@H](C(=O)O)[C@](O)(Cc2ccc(O)c(O)c2)C(=O)O)cc1O` [CIMICIFUGIC ACID B], the IC50 in experiment [1] is 21 µM.
As to `COc1ccc(/C=C/C(=O)O[C@H](C(=O)O)[C@](O)(Cc2ccc(O)c(O)c2)C(=O)O)cc1OC` [CIMICIFUGIC ACID G], the inhibition of growth at 30 µM in experiment [5] is 32%. The “fold change (FC)” value in experiment [6] is 1.14. The IC50 in experiment [1] worked out at 37 µM.
